# Laboratory results as given in ChEMBL document CHEMBL1140447, “Synthesis and antimuscarinic properties of quinuclidin-3-yl 1,2,3,4-tetrahydroisoquinoline-2-carboxylate derivatives as novel muscarinic receptor antagonists” (J Med Chem, 2005).
# pKi: −log10 of the molar value. Several values for one entry are separate records, joined by “and”; a condition that tells them apart may be missing. Equal values may be shown once.
# System: Rattus norvegicus
# Test: M1 antagonism measured as effect (i.v.) on McN-A343 induced pressor response in pithed rats
# Format: functional
# Settings: iv, read-out: ID50 (the source's name)
# In short: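 Compounds were given iv 15 min before McN-A343 (3 μmol/kg iv) in pithed rats, with the pressor response recorded.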
row,SMILES,ED50
1,CCN(CC)CC#CCOC(=O)C(O)(c1ccccc1)C1CCCCC1 (configuration not stated) [OXYBUTYNIN],1.1 mg/kg
2,O=C(O[C@H]1CN2CCC1CC2)N1CCc2ccccc2[C@@H]1c1ccccc1 [SOLIFENACIN],2.8 mg/kg

# System: Rattus norvegicus
# Test: M2 antagonism measured as effect (i.v.) on oxotremorine induced bradycardia in pithed rats
# Format: functional
# Settings: not given
# In short: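 Bradycardia was evoked in pithed rats by an iv oxotremorine dose–response challenge, with compounds given 15 min beforehand. DR10 is the compound dose that shifts the oxotremorine curve 10-fold to the right. Values are reported with 95% confidence limits.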
row,SMILES,DR10
1,CCN(CC)CC#CCOC(=O)C(O)(c1ccccc1)C1CCCCC1 (configuration not stated) [OXYBUTYNIN],1.6 mg/kg
2,O=C(O[C@H]1CN2CCC1CC2)N1CCc2ccccc2[C@@H]1c1ccccc1 [SOLIFENACIN],4.2 mg/kg

# System: Rattus norvegicus
# Test: Intravenous dose required to inhibit rhythmic contraction of urinary bladder in urethane (1.0 g/kg s.c.) anesthetized female wistar rats
# Format: functional
# Settings: not given
# In short: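 Each rat received escalating intravenous doses, giving a dose–response curve per animal. The fall in intravesical pressure was read 5–10 min after each dose. ED30 is the dose that cut peak intravesical pressure by 30%. Values are means ± SEM.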
row,SMILES,ED30
1,CCN(CC)CC#CCOC(=O)C(O)(c1ccccc1)C1CCCCC1 (configuration not stated) [OXYBUTYNIN],0.2 mg/kg

# Same assay, conditions: Rattus norvegicus; read-out: ED30
row,SMILES,ED30
1,"O=C(O[C@H]1CN2CCC1CC2)N1CCc2ccccc2C1c1ccsc1 (single isomer, unassigned; 12a)",0.016 mg/kg
2,CCN(CC)CC#CCOC(=O)C(O)(c1ccccc1)C1CCCCC1 (configuration not stated) [OXYBUTYNIN],0.2 mg/kg
3,O=C(O[C@H]1CN2CCC1CC2)N1CCc2ccccc2[C@H]1c1ccccc1,0.036 mg/kg
4,O=C(O[C@H]1CN2CCC1CC2)N1CCc2ccccc2[C@@H]1c1ccccc1 [SOLIFENACIN],0.18 mg/kg
5,Cc1ccc(O)c([C@H](CCN(C(C)C)C(C)C)c2ccccc2)c1 [TOLTERODINE],0.06 mg/kg
6,NC(=O)C(c1ccccc1)(c1ccccc1)[C@@H]1CCN(CCc2ccc3c(c2)CCO3)C1 [DARIFENACIN],0.058 mg/kg
7,"O=C(O[C@H]1CN2CCC1CC2)N1CCc2ccccc2C1c1ccsc1 (single isomer, unassigned; 12b)",0.24 mg/kg

# Target: T1, Muscarinic acetylcholine receptor M2 (Rattus norvegicus, UniProt P10980)
# T1 sequence (P10980 whole entry): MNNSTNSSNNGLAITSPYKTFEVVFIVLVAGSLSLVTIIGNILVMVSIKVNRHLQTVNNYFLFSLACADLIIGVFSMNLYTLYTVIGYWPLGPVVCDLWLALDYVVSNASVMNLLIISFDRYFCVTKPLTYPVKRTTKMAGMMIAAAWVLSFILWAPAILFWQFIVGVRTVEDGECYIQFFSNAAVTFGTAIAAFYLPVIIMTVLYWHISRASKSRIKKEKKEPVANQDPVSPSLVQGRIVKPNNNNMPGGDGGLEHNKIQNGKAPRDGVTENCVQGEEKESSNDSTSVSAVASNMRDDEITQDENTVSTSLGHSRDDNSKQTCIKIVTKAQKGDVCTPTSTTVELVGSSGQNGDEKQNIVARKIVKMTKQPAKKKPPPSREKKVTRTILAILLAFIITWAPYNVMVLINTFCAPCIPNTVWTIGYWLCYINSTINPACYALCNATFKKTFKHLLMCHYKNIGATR
# Test: Binding affinity for rat heart muscarinic acetylcholine receptor M2 using [3H]quinuclidinyl benzilate
# Settings: not given
row,SMILES,pKi
1,O=C(O[C@H]1CN2CCC1CC2)N1C[C@H](O)c2ccccc2[C@H]1c1ccccc1,5.77
2,"O=C(O[C@H]1CN2CCC1CC2)N1CCc2ccccc2C1c1ccsc1 (single isomer, unassigned; 12a)",7.82
3,O=C(O[C@H]1CN2CCC1CC2)N1CCc2ccccc2C1c1ccccc1 (some centres not stated),7.55
4,O=C(O[C@H]1CN2CCC1CC2)N1C[C@@H](O)c2ccccc2[C@@H]1c1ccccc1,6.07
5,O=C(O[C@@H]1CN2CCC1CC2)N1CCc2ccccc2[C@@H]1c1ccccc1,5.46
6,O=C(O[C@H]1CN2CCC1CC2)N1Cc2ccccc2C(c2ccccc2)C1 (some centres not stated),< 6.00
7,O=C(O[C@H]1CN2CCC1CC2)N1CC(O)c2ccccc2C1c1ccccc1 (some centres not stated),5.74 and 6.32
8,O=C(NC(c1ccccc1)c1ccccc1)OC1CN2CCC1CC2 (configuration not stated),8.17
9,O=C(O[C@@H]1CN2CCC1CC2)N1CCc2ccccc2[C@H]1c1ccccc1,5.80
10,O=C(O[C@H]1CN2CCC1CC2)N1CCc2ccccc2C1c1cccs1 (some centres not stated),7.89 and 7.03
11,O=C(O[C@H]1CN2CCC1CC2)N1CCc2ccccc2[C@H]1c1ccccc1,8.06
12,O=C(O[C@H]1CN2CCC1CC2)N1CCc2ccccc2[C@@H]1c1ccccc1 [SOLIFENACIN],6.92
13,O=C(O[C@H]1CN2CCC1CC2)N1Cc2ccccc2C1c1ccccc1 (some centres not stated),6.36
14,O=C(O[C@H]1CN2CCC1CC2)N1CCc2ccccc2C1C1CCCCC1 (some centres not stated),7.66 and 7.41
15,"O=C(O[C@H]1CN2CCC1CC2)N1CCc2ccccc2C1c1ccsc1 (single isomer, unassigned; 12b)",6.96

# System: Rattus norvegicus
# Test: Intravenous dose required to inhibit oxotremorine induced salivary secretion in urethane ([…] i.p.) anesthetized male wistar rats
# Format: functional
# Settings: not given
row,SMILES,ID50
1,CCN(CC)CC#CCOC(=O)C(O)(c1ccccc1)C1CCCCC1 (configuration not stated) [OXYBUTYNIN],0.17 mg/kg

# Same assay, conditions: Rattus norvegicus; read-out: ID50 (the source's name)
row,SMILES,ED50
1,"O=C(O[C@H]1CN2CCC1CC2)N1CCc2ccccc2C1c1ccsc1 (single isomer, unassigned; 12a)",0.11 mg/kg
2,CCN(CC)CC#CCOC(=O)C(O)(c1ccccc1)C1CCCCC1 (configuration not stated) [OXYBUTYNIN],0.17 mg/kg
3,O=C(O[C@H]1CN2CCC1CC2)N1CCc2ccccc2[C@H]1c1ccccc1,0.12 mg/kg
4,O=C(O[C@H]1CN2CCC1CC2)N1CCc2ccccc2[C@@H]1c1ccccc1 [SOLIFENACIN],2.1 mg/kg
5,Cc1ccc(O)c([C@H](CCN(C(C)C)C(C)C)c2ccccc2)c1 [TOLTERODINE],0.26 mg/kg
6,NC(=O)C(c1ccccc1)(c1ccccc1)[C@@H]1CCN(CCc2ccc3c(c2)CCO3)C1 [DARIFENACIN],0.11 mg/kg
7,"O=C(O[C@H]1CN2CCC1CC2)N1CCc2ccccc2C1c1ccsc1 (single isomer, unassigned; 12b)",1.3 mg/kg

# Species: Rattus norvegicus
# Test: Selectivity index calculated as ID50/ED30
# Settings: not given
row,SMILES,Selectivity index
1,Cc1ccc(O)c([C@H](CCN(C(C)C)C(C)C)c2ccccc2)c1 [TOLTERODINE],4.3
2,NC(=O)C(c1ccccc1)(c1ccccc1)[C@@H]1CCN(CCc2ccc3c(c2)CCO3)C1 [DARIFENACIN],1.9
